Experimental data published in PubChem BioAssay AID2805 (Sanford-Burnham Center for Chemical Genomics, 2010).
Screen size: about 330,000 compounds; about 780 (0.24%) were called active. This is one part of a sample in which actives are shown more often than they occur.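 How the source made its calls: active means activation factor of at least 2 at 20 µM; inactive means the rest.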

These compounds were tested on intestinal alkaline phosphatase [Mus musculus] (assay: activators of mouse IAP, primary screen, biochemical, luminescence, uHTS (AID 2805)). Conditions: muIAP, CDP-Star luminescence, 30 min; at 10 µM; stronger effect = higher value; 1 = vehicle-only enzyme signal, 0 = enzyme-free wells.
How it was run: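 Assay system: mouse IAP enzyme / Compound: DMSO-dissolved test compounds / Timing: 30 min, room temperature / Measured by: luminescence from enzymatic CDP-Star hydrolysis / Control set: DMSO-only wells, enzyme-free buffer wells as negative control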

Activation factor, active:
COc1ccc(NC(=O)Nc2ccc3c(c2)C(=O)N([C@H](C)CO)C[C@H](C)[C@@H](CN(C)C(=O)Nc2ccc4c(c2)OCO4)O3)cc1 2.74
COc1cc(NC(=S)NCCSc2ccc(C)cc2)cc(OC)c1 2.86
S=C(NCC1COc2ccccc2O1)Nc1ccc(Br)cc1 (stereo not drawn) 3.2
Cc1ccc(C)c(CN2CCC(CNC(=O)Nc3ccc(C)c(F)c3)CC2)c1 4.63
CC1CCCN(C(C(=O)Nc2ccc(C(C)C)cc2)c2ccc3c(c2)OCO3)C1 (stereo not drawn) 2.25

Activation factor, inactive:
CCOC(=O)c1cccc(NC(=O)CN(c2ccc(C)cc2)S(=O)(=O)c2c(C)noc2C)c1 1.37
CCC(=O)c1ccc(OCC(O)Cn2nc(C)c(C(C)=O)c2C)cc1 (stereo not drawn) 0.903
CN(C)S(=O)(=O)c1cccc(NC(=S)N/N=C/C(=O)c2ccccc2)c1 0.778
CC(C)c1ccc(NC(=O)NC2CCCCC2)cc1 1.77
CN(CCc1ccccn1)C(=O)c1ccc(OC2CCN(CCc3ccccc3)CC2)cc1 1.07
COc1ccc(Cl)cc1NC(=O)NCC1CCN(Cc2ccccc2F)CC1 1.56
O=C(CN1C(=O)NC2(CCCCC2)C1=O)N1CCN(C(=O)c2cccs2)CC1 0.968
O=C(Nc1ccc2c(c1)OCCO2)C(c1ccc(F)cc1)N1CCCCC1 (stereo not drawn) 1.07
O=S(=O)(NCCCc1ccccc1)c1ccc(Br)cc1 1.03
CCc1nn(CCCC(=O)NC(C)c2ccccc2)c(=O)c2cc3occc3n12 (stereo not drawn) 0.908
Cc1ccc(CN2CCC(n3nccc3NC(=O)CCCc3ccccc3)CC2)o1 1.09
COC(=O)c1cc(S(=O)(=O)NCC2CCN(Cc3ccc(Cl)cc3)CC2)cn1C 1.12
N#CC1=C(N)Oc2[nH]c(=S)[nH]c(=O)c2C12C(=O)Nc1ccccc12 (stereo not drawn) 1
CCOC(=O)c1sc(NC(=O)CSc2nc(O)c(Cc3ccccc3)c(=O)[nH]2)nc1C 0.914
O=C1CCC(C(=O)N2CCC(O)(c3ccccc3)CC2)CN1CCc1ccccc1 (stereo not drawn) 0.942
COc1ccc(C(C(=O)NC2CCCC2)N(CCCO)C(=O)Cn2nnc(-c3ccc(C)o3)n2)cc1 (stereo not drawn) 1.05
C/C(CC(=O)Nc1cccc(F)c1)=N\NC(=O)C(=O)NC1CCCCC1 0.807
O=C(Nc1cccc(F)c1)NC1CCCc2ccccc21 (stereo not drawn) 0.963
N#CCCCn1c(O)c(N=NC(=O)C(O)c2ccccc2)c2ccccc21 (stereo not drawn) 0.987
O=C(Nc1ccc(C(=O)N2CCOCC2)cc1)Nc1cccc(C(F)(F)F)c1 1.56
O=C(CCn1ccc([N+](=O)[O-])n1)Nc1nccs1 1.04
C[C@@H](O)c1nc2ccccc2n1N 0.944
COc1c(O)cccc1-c1nnn(CCC(=O)OCC(=O)c2ccccc2)n1 0.984
CN(Cc1ccc(F)cc1)C(=O)COc1ccc2ccccc2c1 1
Cc1cc(NC(=O)CCC(=O)N(CC(=O)NCC2CCCO2)c2ccccc2C)no1 (stereo not drawn) 0.924
CCN(C[C@H]1N[C@@](CC)(C(=O)OC)[C@H]2C(=O)N(Cc3ccccc3)C(=O)[C@@H]12)S(=O)(=O)c1ccc(C(F)(F)F)cc1 1.06
COc1cccc(C(=O)NCCSc2ccc(Br)cc2)c1 1.14
O=C(NCCOc1ccccc1Cl)C(=O)Nc1ccccc1 0.98
